Experimental data from publication PMC3583367 (ACS medicinal chemistry letters, 2013).

Legend:
STAT3 promoter activity = test: STAT3 dual luciferase reporter assay; assay type: cell-based, human; settings: 24 h pre-treatment
Outline: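 MDA-MB-231 cells were transiently transfected with the pSTAT3-Luc reporter vector and pretreated with test compound at different concentrations for 24 h. STAT3 promoter activity was then read by luciferase.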

STAT3 = test: Western blot of total and phosphorylated STAT3 in MDA-MB-231 cells; assay type: cell-based, human; settings: MDA-MB-231, 24 h
Outline: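 MDA-MB-231 cells were treated with different doses of test compound for 24 h, then probed by Western blot for total STAT3 and Tyr-705 phospho-STAT3. Bands were quantified by densitometry over three independent experiments, with significance at p < 0.05 and p < 0.01.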

[1] = system: MDA-MB-231 breast cancer cells; test: Annexin V-based flow cytometry apoptosis measurement; assay type: cell-based, human; settings: MDA-MB-231, dose-dependent
[2] = system: MDA-MB-231 breast cancer cells; test: Cellular morphological changes under light microscopy; assay type: cell-based, human; settings: MDA-MB-231, 48 h, 1 μM, 5 μM and 10 μM
[3] = system: human breast and pancreatic cancer cell lines; test: MTS proliferation assays, statements over the cell line panel; assay type: cell-based; settings: for antiproliferative activity (in words): MCF-7, MDA-MB-231, AsPC1, Panc-1, MTS assays
caspase-3 = test: Western blot of cleaved caspase-3 in MDA-MB-231 cells; assay type: cell-based, human; settings: MDA-MB-231, Western blot
Outline: (§1)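 Protein expression in MDA-MB-231 cells was analysed by Western blot after treatment with test compound. Band intensities were quantified by densitometry over three independent experiments, with significance marked at p < 0.05 and p < 0.01.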

cyclin D1 = test: Western blot of cyclin D1 in MDA-MB-231 cells; assay type: cell-based, human; settings: MDA-MB-231, Western blot
Outline: as §1

[4] = system: MDA-MB-231 xenograft tumors; test: MDA-MB-231 xenograft tumor growth model; assay type: in vivo, mice
[5] = Signs of toxicity in mice; assay type: in vivo; settings: 75 mg/kg

## O=C(Nc1ccc([N+](=O)[O-])cc1Cl)c1cc(Cl)ccc1O [Compound 1, niclosamide, reference compound]
STAT3 promoter activity; 20 μM, MDA-MB-231
  STAT3 promoter activity (in words): suppressed
STAT3
  phosphorylated STAT3 (p-STAT3) at Tyr-705: suppressed
  total STAT3 level: reduced
[1]
  apoptosis (annexin V, flow cytometry): activated apoptosis
[2]
  cell proliferation and apoptosis with cellular morphological changes: significantly inhibited cell proliferation and induced apoptosis

## O=C(Nc1ccc([N+](=O)[O-])cc1Cl)c1cc(Cl)ccc1OCCF [Compound 3]
[3]
  antiproliferative activity (in words): no significant effects

## CN1CCC(Oc2ccc(Cl)cc2C(=O)Nc2ccc([N+](=O)[O-])cc2Cl)CC1 [Compound 4]
[3]; vs analogue 10
  fold loss of antiproliferative activity in comparison with analogue 10: 10 fold

## O=C(Nc1ccc([N+](=O)[O-])cc1Cl)c1cc(Cl)ccc1OC1CCNCC1 [Compound 10]
[2]
  cell proliferation and apoptosis with cellular morphological changes: significantly inhibited cell proliferation and induced apoptosis

## NCCOc1ccc(Cl)cc1C(=O)Nc1ccc([N+](=O)[O-])cc1Cl [Compound 11]
STAT3 promoter activity; 10 μM, MDA-MB-231, compared with control
  decrease of STAT3 promoter activity: approximately 32%
STAT3
  phosphorylated STAT3 (p-STAT3) at Tyr-705: suppressed
  total STAT3 level: reduced
caspase-3
  cleaved caspase-3: induced
Cyclin D1
  cyclin D1: downregulated
[1]
  apoptosis (annexin V, flow cytometry): activated apoptosis
[2]
  cell proliferation and apoptosis with cellular morphological changes: significantly inhibited cell proliferation and induced apoptosis
[4]; 7.5 mg/kg i.p., compared with 12.5 mg/kg niclosamide
  inhibition of xenograft tumor growth, i.p.: better effect in inhibiting tumor growth
[4]; 25 mg/kg p.o., more efficacious than niclosamide at 75 mg/kg
  growth of xenograft tumors, oral administration: significantly reduced
[4]; nude mice bearing MDA-MB-231 xenografts
  xenograft tumor growth in vivo (both i.p. & p.o.): significantly suppressed
[5]
  signs of toxicity: did not show significant signs of toxicity

## CS(=O)(=O)Nc1ccc(NC(=O)c2cc(Cl)ccc2OC2CCNCC2)c(Cl)c1 [Compound 19]
[3]
  antiproliferative activity (in words): significant loss of the antiproliferative activity

## CC(=O)Nc1ccc(NC(=O)c2cc(Cl)ccc2OC2CCNCC2)c(Cl)c1 [Compound 20]
[3]
  antiproliferative activity (in words): significant loss of the antiproliferative activity
